Data on ten compounds can be found in ChEMBL document CHEMBL1129733, “Aminoacetyl moiety as a potential surrogate for diacylhydrazine group of SC-51089, a potent PGE2 antagonist, and its analogs” (J Med Chem, 1996).

What is called ED50 is the midpoint of the dose-response relation. Low values mean an effect at a small dose, high ones a need for a large dose.

One test is filed under the species Mus musculus. The experiment in a line: Antinociceptive activity in mouse by using phenylbenzoquinone writing assay. In kind it is functional. An outline of the steps: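 Mice given test compound at an initial screening dose of 30 mg/kg. ED50 determined only for compounds producing a response in seven of ten animals, with 95% confidence limits (p < 0.05).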
Test [1] deals with Prostaglandin E2 receptor EP1 (Cavia porcellus). The experiment in a line: PGE-2 (EP1 subtype) antagonistic activity as PGE2-stimulated guinea pig ileum muscle strip assay. The note with it: read-out: pA2 (converted).

In turn, `O=C(CCc1ccncc1)NNC(=O)N1Cc2ccccc2Oc2ccc(Cl)cc21` gave an ED50 in the test filed under Mus musculus of 6.8 mg/kg. Further, the Kb in test [1] was 316 nM.
In the case of `O=C(CCc1ccncc1)NCC(=O)N1Cc2ccccc2Oc2ccc(Cl)cc21`, the Kb in test [1] is 2000 nM.
Turning to `CCS(=O)(=O)CCC(=O)NCC(=O)N1Cc2ccccc2Oc2ccc(Cl)cc21`, the Kb in test [1] is 2000 nM.
As for `O=C(CCSCc1ccco1)NNC(=O)N1Cc2ccccc2Oc2ccc(Cl)cc21`, in the test filed under Mus musculus, the ED50 was determined as 0.9 mg/kg.
With `O=C(CCSCc1ccco1)NCC(=O)N1Cc2ccccc2Oc2ccc(Cl)cc21`, the Kb in test [1] is 39.8 nM.
Turning to `O=C(CCSCc1ccco1)CNC(=O)N1Cc2ccccc2Oc2ccc(Cl)cc21`, in test [1], the Kb is 63.1 nM.
`O=C(CNC(=O)C(F)(F)C(O)c1ccccn1)N1Cc2ccccc2Oc2ccc(Cl)cc21` (stereo not drawn) yielded an ED50 in the test filed under Mus musculus of 8.1 mg/kg.
For the compound `CCS(=O)(=O)CCC(=O)NNC(=O)N1Cc2ccccc2Oc2ccc(Cl)cc21`, the 50% effect level in the test filed under Mus musculus (ED50) was put at a dose of 7.4 mg/kg. In addition, in test [1], the Kb is 1580 nM.
For the compound `CCS(=O)(=O)CCC(=O)CNC(=O)N1Cc2ccccc2Oc2ccc(Cl)cc21`, the Kb in test [1] was 2510 nM.
In turn, `O=C(NNC(=O)C(F)(F)C(O)c1ccccn1)N1Cc2ccccc2Oc2ccc(Cl)cc21` (stereo not drawn) showed an ED50 in the test filed under Mus musculus of 9.1 mg/kg. Also, the Kb in test [1] is 31.6 nM.
